Series [1] can be described thus: Selectivity index, ratio of CC50 for human TZM-bl cells to EC50 for HIV1 NL4-3. The format is toxicity, cell-based. The following applies: read-out: Ratio CC50/EC50.
Series [2] is described as follows: Selectivity index, ratio of CC50 for human MT2 cells to EC50 for HIV1 3B. The following applies: read-out: Ratio CC50/EC50. The series is classed as toxicity, cell-based. Summed up: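 HIV-1 IIIB replication in MT-2 cells, measured by p24 ELISA to give the EC50. Cytotoxicity in uninfected MT-2 cells measured by XTT to give the CC50. Each run in triplicate and reported as means ± SD. SI = CC50/EC50.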

The test system of series [3] is Human immunodeficiency virus 1. The series can be described thus: Antiviral activity against HIV1 NL4-3 infected in human TZM-bl cells assessed as inhibition of viral replication. The format is functional, organism-based. As to conditions: Human immunodeficiency virus 1, NL4-3, TZM-bl. In outline:
(§1)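 Tested in triplicate and reported as means ± SD. The RTMDR1 strain carries the RT mutations 74V, 41L, 106A and 215Y.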

The nature of series [4]: Selectivity index, ratio of CC50 for human TZM-bl cells to EC50 for HIV1 RTMDR1. The series is classed as toxicity, cell-based. As to conditions: read-out: Ratio CC50/EC50.
In a further series the test system is MT2. The series can be described thus: Cytotoxicity against human MT2 cells after 4 days by XTT assay. The format is cell-based. The following applies: mt2, 96 h. (In general: Formazan colour is commonly taken as a measure of viable cells.)
The nature of series [5]: Cytotoxicity against human TZM-bl cells. The series is classed as cell-based.
Series [6] has as its system Human immunodeficiency virus 1. Put plainly: Antiviral activity against HIV1 3B infected in human MT2 cells assessed as inhibition of viral replication by p24 antigen assay. The format is functional, organism-based. The following applies: Human immunodeficiency virus 1, 3B. Summed up:
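HIV-1 IIIB replication in MT-2 cells, read as p24 production by ELISA. […] Tested in triplicate; means ± SD.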

Series [7] has as its system Human immunodeficiency virus 1. Put plainly: Antiviral activity against HIV1 RTMDR1 infected in human TZM-bl cells assessed as inhibition of viral replication. The series is classed as functional, organism-based. The following applies: Human immunodeficiency virus 1, RTMDR1, TZM-bl. Summed up: as §1
For series [8], the system named is Human immunodeficiency virus 1. The series can be described thus: Antiviral activity against HIV1 3B infected in human MT4 cells assessed as inhibition of viral replication. The format is functional, organism-based. As to conditions: Human immunodeficiency virus 1, 3B.
The nature of series [9]: Selectivity index, ratio of CC50 for human MT4 cells to EC50 for HIV1 3B.

The EC50 is the concentration needed to bring the measured effect to its halfway point. As usually defined, the CC50 is the concentration at which the toxic effect on the cells reaches its halfway point. Read a high CC50 as lower toxicity to the cells. As for `Cc1cc(I)cc(C)c1Oc1ccc(N)c(Nc2ccc(C#N)cc2)n1`, the selectivity ratio in series [1] stood at 2200; in [2], 297; in series [4], 3260. Further, the values for the half-maximal effective concentration (EC50) in series [3], in series [6] and in series [7] were 7.6 nM, 79 nM and 5.13 nM, respectively. The values for the CC50 (in the series on MT2; in series [5]) were 23500 nM and 16700 nM, respectively.

Regarding `Cc1cc(C#CC(C)(C)O)cc(C)c1Oc1ccc(N)c(Nc2ccc(C#N)cc2)n1`, the selectivity ratio in series [1] came to 36; in series [2], 2; in [4], 16. Further, the EC50 in series [3] was found to be 241 nM; in series [6], 1580 nM; in [7], 531 nM. Further, the figures for the CC50 (with MT2; in series [5]) were 3540 nM and 8730 nM, respectively.

Consider `Cc1cc(CO)cc(C)c1Oc1ccc([N+](=O)[O-])c(Nc2ccc(C#N)cc2)n1`, for which the selectivity ratio in series [1] is more than 108; in series [2], 603; in series [4] it was more than 58. The figures for the EC50 in series [3], in series [6] and in series [7] were 477 nM, 192 nM and 877 nM, respectively. Besides, the values for the CC50 (in the series with MT2; in [5]) were 116000 nM and more than 51300 nM, respectively.

Take `Cc1cc(C#N)cc(C)c1Oc1ccc(N)c(Nc2ccc(C#N)cc2)n1`: the values for the selectivity ratio in [1], in series [2] and in [4] were 13200, 22700 and 9350, respectively. The figures for the EC50 in [3], in [6] and in series [7] were 0.68 nM, 1.4 nM and 0.96 nM, respectively. Also, the CC50 was 31800 nM with MT2 and 8980 nM in series [5].

As to `Cc1cc(C#N)cc(C)c1Oc1ccc([N+](=O)[O-])c(Nc2ccc(C#N)cc2)n1`, the figures for the selectivity ratio in series [1], in series [2] and in series [4] were more than 2350, 371 and more than 2460, respectively. The EC50 was determined as 22.1 nM in series [3], 135 nM in series [6] and 21.1 nM in [7]. Further, the CC50 is 50100 nM in the series on MT2 and more than 52000 nM in series [5].

For `Cc1cc(C#CC(C)(C)O)cc(C)c1Oc1ccc([N+](=O)[O-])c(Nc2ccc(C#N)cc2)n1`, the values for the selectivity ratio in [1], in [2] and in [4] were more than 1.09, less than 1 and more than 1.78, respectively. Further, the results for the EC50 in [3], in [6] and in [7] were 41300 nM, 23300 nM and 25500 nM, respectively. The CC50 is 8910 nM in the series with MT2 and more than 45200 nM in [5].

Regarding `Cc1cc(C#N)cc(C)c1Oc1nc(Nc2ccc(C#N)cc2)nc(N)c1Br` [ETRAVIRINE], the EC50 in series [8] was found to be 1.58 nM. Further, in series [9], the selectivity ratio is 63100.

In the case of `C#Cc1cc(C)c(Oc2ccc([N+](=O)[O-])c(Nc3ccc(C#N)cc3)n2)c(C)c1`, the values for the selectivity ratio in series [1], in series [2] and in [4] were more than 469, 256 and more than 242, respectively. The EC50 stood at 111 nM in [3], 677 nM in series [6] and 215 nM in [7]. The CC50 in the series on MT2 was 174000 nM; in series [5], more than 52100 nM.

For the molecule `Cc1cccc(C)c1Oc1ccc([N+](=O)[O-])c(Nc2ccc(C#N)cc2)n1`, the selectivity ratio is more than 238 in series [1], 107 in series [2] and more than 433 in series [4]. Also, the figures for the EC50 in series [3], in series [6] and in series [7] were 234 nM, 1030 nM and 128 nM, respectively. Further, the CC50 in the series on MT2 is 110000 nM; in series [5], more than 55600 nM.

With `Cc1cc(C)c(Oc2ccc([N+](=O)[O-])c(Nc3ccc(C#N)cc3)n2)c(C)c1`, the results for the selectivity ratio in series [1], in series [2] and in [4] were more than 2340, 4260 and more than 969, respectively. In addition, the EC50 in series [3] was found to be 22.9 nM; in [6], 118 nM; in [7] it was 55.2 nM. The CC50 in the series with MT2 is 503000 nM; in [5], more than 53500 nM.

Consider `Cc1cccc(C)c1Oc1ccc(N)c(Nc2ccc(C#N)cc2)n1`, for which the selectivity ratio worked out at 2020 in [1], 52 in series [2] and 2150 in series [4]. The EC50 in series [3] is 4.02 nM; in series [6] it was 576 nM; in [7], 3.78 nM. Moreover, the figures for the cytotoxic concentration (CC50) (with MT2; in series [5]) were 29900 nM and 8140 nM, respectively.

Regarding `Cc1cc(C)c(Oc2ccc(N)c(Nc3ccc(C#N)cc3)n2)c(C)c1`, the selectivity ratio was determined as 11200 in [1], 182 in [2] and 15500 in series [4]. For the same molecule, the EC50 in series [3] turned out to be 1.67 nM; in [6], 58 nM; in series [7], 1.2 nM. The CC50 in the series with MT2 is 10600 nM; in [5] it was 18600 nM.

Take `Cc1cc(I)cc(C)c1Oc1ccc([N+](=O)[O-])c(Nc2ccc(C#N)cc2)n1`: the selectivity ratio in [1] is more than 675; in series [2] it was 61; in series [4], more than 436. Further, the EC50 came out at 61 nM in [3], 2430 nM in series [6] and 94.3 nM in series [7]. Further, the CC50 in the series on MT2 was 148000 nM; in [5] it was more than 41200 nM.

Consider `Cc1cc(C)c(Nc2ccnc(Nc3ccc(C#N)cc3)n2)c(C)c1` [DAPIVIRINE], for which the selectivity ratio in [1] was more than 490; in series [4] it was more than 1020. Further, the EC50 in [3] amounted to 0.62 nM; in [7] it was 0.298 nM. The same molecule showed a CC50 in series [5] of more than 304 nM.

With `Cc1cc(CO)cc(C)c1Oc1ccc(N)c(Nc2ccc(C#N)cc2)n1`, the selectivity ratio turned out to be 857 in [1], 391 in series [2] and 372 in [4]. Moreover, the EC50 in series [3] is 10.9 nM; in series [6] it was 6 nM; in series [7], 25.1 nM. In addition, the CC50 in the series with MT2 was 2190 nM; in series [5], 9340 nM.

Regarding `C#Cc1cc(C)c(Oc2ccc(N)c(Nc3ccc(C#N)cc3)n2)c(C)c1`, the selectivity ratio in series [1] came out at 1480; in series [2], 20; in series [4], 1100. In addition, the EC50 in series [3] was found to be 6.7 nM; in [6], 424 nM; in series [7] it was 9.03 nM. The CC50 in the series with MT2 was found to be 8250 nM; in [5] it was 9940 nM.

The record behind these values is ChEMBL document CHEMBL1155964, “Discovery of diarylpyridine derivatives as novel non-nucleoside HIV-1 reverse transcriptase inhibitors” (Bioorg Med Chem Lett, 2009).
